# Assay results from ChEMBL document CHEMBL4825692, “Benzofuranyl-2-imidazoles as imidazoline I2 receptor ligands for Alzheimer's disease” (Eur J Med Chem, 2021).
# Activity calls are given as the source filed them. No cut-off for these calls is given here.
# Tests used:
# [1] = Displacement of [3H]clonidine from imidazoline I1 receptor low affinity site in rat hypothalamic membranes measured after 30 mins by liquid scintillation counting spectrometry; type: cell membranes, Hypothalamus, Membrane
# [2] = target: T1, Adrenergic receptor alpha-2 (Homo sapiens, UniProt P08913+P18825+P18089); test: Displacement of [3H]-RX821002 from adrenergic alpha 2 receptor in post-mortem human brain frontal cortex membrane measured after 30 mins by liquid scintillation counting spectrometry; type: cell membranes
# T1 sequence (P08913 whole entry): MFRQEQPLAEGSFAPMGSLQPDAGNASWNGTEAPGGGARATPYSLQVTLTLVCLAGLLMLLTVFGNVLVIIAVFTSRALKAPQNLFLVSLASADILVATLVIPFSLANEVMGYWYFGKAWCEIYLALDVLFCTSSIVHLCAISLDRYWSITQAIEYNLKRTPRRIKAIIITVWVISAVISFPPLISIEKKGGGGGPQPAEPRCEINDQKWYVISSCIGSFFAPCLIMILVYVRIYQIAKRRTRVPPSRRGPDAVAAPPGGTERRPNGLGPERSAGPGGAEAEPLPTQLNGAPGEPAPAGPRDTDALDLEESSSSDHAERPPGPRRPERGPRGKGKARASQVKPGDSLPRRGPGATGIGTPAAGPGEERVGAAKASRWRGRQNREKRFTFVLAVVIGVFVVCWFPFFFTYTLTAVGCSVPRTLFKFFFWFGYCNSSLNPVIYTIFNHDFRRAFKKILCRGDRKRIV
# T1 sequence (P18825 whole entry): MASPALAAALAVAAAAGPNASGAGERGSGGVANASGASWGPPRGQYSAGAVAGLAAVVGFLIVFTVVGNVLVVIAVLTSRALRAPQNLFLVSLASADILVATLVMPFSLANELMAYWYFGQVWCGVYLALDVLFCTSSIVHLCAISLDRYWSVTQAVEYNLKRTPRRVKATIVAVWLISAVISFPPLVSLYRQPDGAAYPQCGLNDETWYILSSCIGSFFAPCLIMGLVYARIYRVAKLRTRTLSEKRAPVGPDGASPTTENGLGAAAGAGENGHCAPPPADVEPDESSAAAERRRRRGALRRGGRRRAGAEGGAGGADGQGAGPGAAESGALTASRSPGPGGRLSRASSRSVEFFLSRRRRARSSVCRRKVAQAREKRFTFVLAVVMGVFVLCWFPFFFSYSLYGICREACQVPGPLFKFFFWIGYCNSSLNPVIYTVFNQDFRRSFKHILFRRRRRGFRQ
# T1 sequence (P18089 whole entry): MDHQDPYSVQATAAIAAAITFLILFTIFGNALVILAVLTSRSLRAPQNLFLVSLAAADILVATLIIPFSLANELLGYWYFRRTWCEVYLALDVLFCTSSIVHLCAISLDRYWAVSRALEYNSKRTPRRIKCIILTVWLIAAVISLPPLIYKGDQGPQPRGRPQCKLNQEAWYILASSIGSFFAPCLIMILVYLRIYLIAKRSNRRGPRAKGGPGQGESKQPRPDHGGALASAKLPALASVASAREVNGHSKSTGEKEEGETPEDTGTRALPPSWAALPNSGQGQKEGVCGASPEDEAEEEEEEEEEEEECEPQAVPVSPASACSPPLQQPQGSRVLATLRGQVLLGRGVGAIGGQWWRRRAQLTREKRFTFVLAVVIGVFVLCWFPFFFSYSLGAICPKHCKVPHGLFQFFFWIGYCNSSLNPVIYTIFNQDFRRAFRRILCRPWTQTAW
# [3] = Solubility of the compound in 99 % PBS buffer solution; type: physicochemical
# [4] = target: Cytochrome P450 2D6 (Homo sapiens, UniProt P10635); test: Inhibition of CYP2D6 (unknown origin) at 10 uM; type: ADME
# How it was run: (§1)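 Recombinant human CYP1A2, CYP2C9, CYP2C19, CYP2D6 and CYP3A4 (7-BFC or DBF as probe) were tested with probe substances and fluorescent detection, with test compound at 10 μM.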
# [5] = target: Cytochrome P450 3A4 (Homo sapiens, UniProt P08684); test: Inhibition of CYP3A4 (unknown origin) using as DBF as substrate at 10 uM; type: ADME; how it was run: as §1
# [6] = Stability in human plasma assessed as compound remaining after 2 hrs; type: ADME, cell-free; settings: read-out: Stabilty
# How it was run: (§2)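 Pooled human plasma from healthy donors, sampled at 0, 1, 2 and 6 h, reported as percentage of parent remaining.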
# [7] = Stability in human plasma assessed as compound remaining after 6 hrs; type: ADME, cell-free; settings: read-out: Stabilty; how it was run: as §2
# [8] = test system: LN-229; test: Cytotoxicity against human LN-229 cells at 100 uM by real time IncuCyte proliferation assay; type: cell-based; settings: ln-229, 100 µM
# How it was run: (§3)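 Adherent lines (LN-229, Capan-1, HCT-116, NCI-H460) seeded at 500–1500 cells/well and treated after overnight attachment. Suspension lines (HL-60, K-562, Z-138, DND-41) seeded at 2500–5500 cells/well directly with compound. Highest concentration 100 μM; proliferation tracked by real-time IncuCyte imaging over 72 h at 37 °C.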
# [9] = test system: HCT-116; test: Cytotoxicity against human HCT-116 cells at 100 uM by real time IncuCyte proliferation assay; type: cell-based; settings: hct-116, 100 µM; how it was run: as §3
# [10] = test system: Z-138; test: Cytotoxicity against human Z138 cells at 100 uM by real time IncuCyte proliferation assay; type: cell-based; settings: z-138, 100 µM; how it was run: as §3
# [11] = AUC (0 to infinity) in CD-1 mouse at 10 mg/kg, po measured after 24 hrs by HPLC/UV-VS analysis; type: ADME, organism-based; parameters: route oral, time 24 hrs, dose 10 mg/kg; settings: in vivo
# How it was run: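 Male CD1 mice; plasma concentration of drug at 15 min to 24 h after a single oral 10 mg/kg dose, measured by HPLC with UV at 290 nm (calibration 0,025-5 μg/mL, peak area ratio). Non-compartmental analysis of mean concentration–time curves: AUC by trapezoidal rule, Cmax read directly from the mean curve.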
# [12] = test system: Mus musculus; test: Antialzheimer activity in 5xFAD transgenic Alzheimer disease mouse model assessed as increase in GPX1 expression at 1 mg/kg/day by Western blot analysis
# [13] = test system: Mus musculus; test: Antialzheimer activity in 5xFAD transgenic Alzheimer disease mouse model assessed as decrease in heme oxygenase 1 expression at 1 mg/kg/day by Western blot analysis
# [14] = test system: Mus musculus; test: Antialzheimer activity in 5xFAD transgenic Alzheimer disease mouse model assessed as decrease in aldehyde dehydrogenase 2 expression at 1 mg/kg/day by Western blot analysis
# [15] = Displacement of [3H]2-BFI from imidazoline I2 receptor high affinity site in Swiss mouse brain cerebral cortex membrane measured after 45 mins by liquid scintillation counting spectrometry
# [16] = Displacement of [3H]2-BFI from imidazoline I2 receptor low affinity site in post-mortem human brain frontal cortex membrane two site model measured after 45 mins by liquid scintillation counting spectrometry
# [17] = organism: Rattus norvegicus; test: Displacement of [3H]idazoxan from imidazoline I2 receptor in rat brain cerebral cortex membrane assessed as occupancy at high affinity site measured after 30 mins by liquid scintillation counting spectrometry
# Cytochrome P450 3A4, sequence (P08684 whole entry): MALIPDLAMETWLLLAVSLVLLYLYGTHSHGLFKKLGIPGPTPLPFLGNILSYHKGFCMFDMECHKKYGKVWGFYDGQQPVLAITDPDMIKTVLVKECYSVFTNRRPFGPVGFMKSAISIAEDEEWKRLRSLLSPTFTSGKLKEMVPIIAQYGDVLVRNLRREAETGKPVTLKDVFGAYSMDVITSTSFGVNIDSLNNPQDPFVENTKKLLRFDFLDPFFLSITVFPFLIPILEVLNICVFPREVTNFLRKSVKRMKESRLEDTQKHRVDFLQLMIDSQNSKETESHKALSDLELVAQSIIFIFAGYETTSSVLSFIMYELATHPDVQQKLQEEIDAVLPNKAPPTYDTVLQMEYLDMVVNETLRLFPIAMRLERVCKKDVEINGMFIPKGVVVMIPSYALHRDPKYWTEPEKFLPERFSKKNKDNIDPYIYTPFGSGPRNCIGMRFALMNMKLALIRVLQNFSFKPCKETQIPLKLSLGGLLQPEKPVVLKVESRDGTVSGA
# Cytochrome P450 2D6, sequence (P10635 whole entry): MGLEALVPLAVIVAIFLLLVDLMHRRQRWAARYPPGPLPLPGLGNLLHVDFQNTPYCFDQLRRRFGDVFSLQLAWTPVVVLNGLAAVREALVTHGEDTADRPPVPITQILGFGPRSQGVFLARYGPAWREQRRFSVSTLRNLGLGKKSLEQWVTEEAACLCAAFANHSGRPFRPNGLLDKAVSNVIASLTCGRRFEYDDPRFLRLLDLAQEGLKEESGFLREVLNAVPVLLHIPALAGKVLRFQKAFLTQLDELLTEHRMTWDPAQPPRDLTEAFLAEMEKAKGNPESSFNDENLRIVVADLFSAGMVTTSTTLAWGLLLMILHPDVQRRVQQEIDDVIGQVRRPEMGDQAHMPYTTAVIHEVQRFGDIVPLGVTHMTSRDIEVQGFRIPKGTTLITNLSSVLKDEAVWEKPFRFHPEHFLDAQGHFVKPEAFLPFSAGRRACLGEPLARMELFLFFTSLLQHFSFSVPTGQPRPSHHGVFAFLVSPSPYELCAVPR
structure (smiles),measurement,setting,value
Cl.c1ccc2oc(-c3ncc[nH]3)cc2c1,Ki,[1],115 µM
same,pKi,[2],3.18
same,solubility,[3],52.5 µM
same,inhibition (INH),[4],Not Active
same,inhibition (INH),[5],Not Active
same,remaining at 2 h,[6],77%
same,remaining at 6 h,[7],57%
same,Activity,[8],Non-Toxic
same,Activity,[9],Non-Toxic
same,Activity,[10],Non-Toxic
same,AUC(0-inf),[11],2600 ng·h/mL
same,Activity,[12],Active
same,Activity,[13],Active
same,Activity,[14],Active
same,pKi,[15],9.92
same,pKi,[16],6.02
same,Activity,[17],79%
